The values that follow come from ChEMBL document CHEMBL1145465, “PhoU is a persistence switch involved in persister formation and tolerance to multiple antibiotics and stresses in Escherichia coli” (2007).

Molecules are shown by their SMILES. In brackets after ≈: the same amount, converted by molar mass.

What all share (format): functional
For test [1], the system named is Escherichia coli. Nature of the test: Antibacterial activity against Escherichia coli K12 mutant JHU313 containing plasmid PhoU after 16 hrs by serial dilution method. The settings on record: K12, 16 h. The procedure, abridged: (§1)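 Twofold serial antibiotic dilutions in LB broth were seeded with 10⁶–10⁷ bacteria/ml from log-phase culture and incubated 16 h at 37°C. MIC was taken as the lowest concentration with no visible growth. MBC was taken as the concentration giving a 100-fold CFU drop from the inoculum.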

The subject of test [2] is Escherichia coli. Nature of the test: Antibacterial activity against Escherichia coli K12 mutant JHU313 containing plasmid PhoU at 25 ug/ml after 48 hrs by disc diffusion method. A digest of the protocol: (§2)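 Kirby-Bauer disc assay: log-phase LB culture was spread on LB agar for confluent growth. 7-mm nitrocellulose discs were soaked in antibiotic at the listed concentration and placed on the agar. After 48 h at 37°C, the diameter of the inhibition zone was measured in mm.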
Background: Agar diffusion results depend on both activity and mobility in agar.

Test [3] has as its system Escherichia coli. Nature of the test: Antibacterial activity against Escherichia coli K12 containing deletion deltaphoBR mutant assessed as cell count in log phase at 100 ug/ml after 5 hrs. The procedure, abridged: (§3)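 Deletion mutants were made by the Datsenko–Wanner method. Log-phase or stationary-phase cultures were exposed to ampicillin at 100 μg/ml. CFU/ml was determined at the start and after 5, 24 and 72 h of exposure.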

The subject of test [4] is Escherichia coli. Description: Antibacterial activity against Escherichia coli K12 containing deletion deltaphoBR mutant assessed as cell count in stationary phase at 100 ug/ml after 72 hrs. The procedure, abridged:
as §3

The test system of test [5] is Escherichia coli. Description: Antibacterial activity against Escherichia coli K12 PhoU wild type W3110 at 6 ug/ml after 48 hrs by disc diffusion method. The procedure, abridged: (§4)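 Kirby-Bauer disc assay. Log-phase LB culture (10⁸ bacteria) was spread for confluent growth on LB agar. 7 mm nitrocellulose discs soaked in antibiotic at the listed concentrations were laid on the agar. Inhibition zone diameter (mm) was measured after 48 h at 37°C.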

The test system of test [6] is Escherichia coli. Nature of the test: Antibacterial activity against Escherichia coli K12 containing PhoU mutant assessed as cell count in stationary phase at 100 ug/ml after 1 day. A digest of the protocol: (§5)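 Log-phase or stationary-phase cultures were exposed to ampicillin (100 μg/ml) or norfloxacin (3 μg/ml) in MOPS minimal medium, pH 5.0, at 37°C without shaking, for 5 h to 10 days. Aliquots were saline-washed and plated on LB for CFU/ml.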

Test [7] has as its system Escherichia coli. Description: Antibacterial activity against Escherichia coli K12 PhoU wild type W3110 assessed as cell count in log phase at 100 ug/ml after 10 days. A digest of the protocol: as §5
Test [8] deals with Escherichia coli. Nature of the test: Antibacterial activity against Escherichia coli K12 mutant JHU313 containing plasmid PhoU at 6 ug/ml after 48 hrs by disc diffusion method. The procedure, abridged:
as §2

Test [9] has as its system Escherichia coli. Nature of the test: Antibacterial activity against Escherichia coli K12 mutant JHU313 containing plasmid vector at 100 ug/ml after 48 hrs by disc diffusion method. The procedure, abridged: as §2
In test [10] the test system is Escherichia coli. Description: Antibacterial activity against Escherichia coli K12 mutant JHU313 after 16 hrs by serial dilution method. The conditions noted are these: K12, 16 h. The procedure, abridged:
as §1

For test [11], the system named is Escherichia coli. Description: Antibacterial activity against Escherichia coli K12 mutant JHU313 containing plasmid vector at 6 ug/ml after 48 hrs by disc diffusion method. A digest of the protocol: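 Kirby-Bauer paper-disc assay: log-phase E. coli (10⁸ bacteria) grown in LB broth, spread on LB agar for confluent growth; 7 mm nitrocellulose discs soaked with antibiotic solution at the listed concentration (μg/ml) placed on surface; incubated 37°C for 48 h; diameter of growth-inhibition zone measured in mm. Strain is the phoU transposon mutant transformed by electroporation with empty vector control.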

Test [12] concerns Escherichia coli. Description: Antibacterial activity against Escherichia coli K12 PhoU wild type W3110 assessed as cell count in log phase at 100 ug/ml after 1 day. A digest of the protocol:
(§6)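 Log-phase or stationary-phase cultures exposed to ampicillin 100 μg/ml in MOPS minimal medium (pH 5.0) at 37°C without shaking, for 5 h up to 10 days. Aliquots were taken at each time point, washed in saline and plated on LB plates for viable CFU/ml.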

The test system of test [13] is Escherichia coli. Description: Antibacterial activity against Escherichia coli K12 mutant JHU313 containing plasmid vector after 16 hrs by serial dilution method. The conditions noted are these: K12, 16 h. A digest of the protocol:
as §1

Test [14] concerns Escherichia coli. Description: Antibacterial activity against Escherichia coli K12 containing deletion deltahipA mutant assessed as cell count in stationary phase at 100 ug/ml after 5 hrs. A digest of the protocol: as §3
The subject of test [15] is Escherichia coli. Nature of the test: Antibacterial activity against Escherichia coli K12 PhoU wild type W3110 assessed as cell count in log phase at 100 ug/ml after 3 days. The procedure, abridged:
as §6

Test [16] deals with Escherichia coli. Nature of the test: Antibacterial activity against Escherichia coli K12 PhoU wild type W3110 after 16 hrs by serial dilution method. The conditions noted are these: K12, 16 h. The procedure, abridged: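 Serial twofold antibiotic dilutions in LB broth; log-phase inoculum 10⁶ to 10⁷ bacteria/ml; 16 h at 37°C. MIC was the lowest concentration with no visible growth. MBC was the concentration giving a 100-fold CFU drop below the seeded inoculum.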

The subject of test [17] is Escherichia coli. Nature of the test: Antibacterial activity against Escherichia coli K12 mutant JHU313 at 0.5 ug/ml after 48 hrs by disc diffusion method. A digest of the protocol:
as §2

Test [18] relates to Escherichia coli. Description: Antibacterial activity against Escherichia coli K12 PhoU wild type W3110 assessed as cell count in log phase at 3 ug/ml after 1 week. The procedure, abridged:
as §5

For test [19], the system named is Escherichia coli. Nature of the test: Antibacterial activity against Escherichia coli K12 mutant JHU313 at 2 ug/ml after 48 hrs by disc diffusion method. A digest of the protocol:
as §2

In test [20] the test system is Escherichia coli. Description: Antibacterial activity against Escherichia coli K12 containing deletion deltaphoU mutant assessed as cell count in log phase at 3 ug/ml after 1 week. A digest of the protocol:
(§7)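 Log-phase or stationary-phase cultures of the ΔphoU deletion mutant (Datsenko–Wanner construction) were exposed to norfloxacin 3 μg/ml in MOPS minimal medium, pH 5.0, at 37°C without shaking, for up to 10 days. Sampled aliquots were washed in saline and plated on LB agar for CFU/ml.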

Test [21] relates to Escherichia coli. Nature of the test: Antibacterial activity against Escherichia coli K12 mutant JHU313 containing plasmid PhoU at 2 ug/ml after 48 hrs by disc diffusion method. The procedure, abridged: as §2
In test [22] the test system is Escherichia coli. Description: Antibacterial activity against Escherichia coli K12 containing PhoU mutant assessed as cell count in stationary phase at 3 ug/ml after 3 days. A digest of the protocol:
as §5

Test [23] has as its system Escherichia coli. Nature of the test: Antibacterial activity against Escherichia coli K12 containing PhoU mutant assessed as cell count in log phase at 3 ug/ml after 5 days. A digest of the protocol:
as §5

Test [24] concerns Escherichia coli. Nature of the test: Antibacterial activity against Escherichia coli K12 PhoU wild type W3110 at 4 ug/ml after 48 hrs by disc diffusion method. A digest of the protocol:
as §4

In test [25] the test system is Escherichia coli. Description: Antibacterial activity against Escherichia coli K12 PhoU wild type W3110 assessed as cell count in log phase at 3 ug/ml after 5 hrs. The procedure, abridged: as §5
Test [26] deals with Escherichia coli. Description: Antibacterial activity against Escherichia coli K12 containing PhoU mutant assessed as cell count in stationary phase at 3 ug/ml after 5 hrs. A digest of the protocol: as §5
Test [27] has as its system Escherichia coli. Description: Antibacterial activity against Escherichia coli K12 containing deletion deltaphoU mutant assessed as cell count in stationary phase at 3 ug/ml after 5 days. A digest of the protocol: as §7
The subject of test [28] is Escherichia coli. Description: Antibacterial activity against Escherichia coli K12 PhoU wild type W3110 at 0.1 ug/ml after 48 hrs by disc diffusion method. The procedure, abridged:
as §4

The subject of test [29] is Escherichia coli. Nature of the test: Antibacterial activity against Escherichia coli K12 containing PhoU mutant assessed as cell count in log phase at 3 ug/ml after 1 day. The procedure, abridged:
as §5

The test system of test [30] is Escherichia coli. Nature of the test: Antibacterial activity against Escherichia coli K12 PhoU wild type W3110 at 2 ug/ml after 48 hrs by disc diffusion method. The procedure, abridged: as §4

The term MBC denotes the lowest tested concentration that kills the bacteria rather than only halting them. The term MIC denotes the least concentration at which growth counts as inhibited.

As for `CC1(C)S[C@@H]2[C@H](NC(=O)[C@H](N)c3ccccc3)C(=O)N2[C@H]1C(=O)O` [AMPICILLIN], the MBC in test [1] amounted to 12.5 µg/mL (≈ 35.8 µM); in [10] it was 6.25 µg/mL (≈ 17.9 µM); in [13], 6.25 µg/mL (≈ 17.9 µM); in [16] it was 12.5 µg/mL (≈ 35.8 µM). For the same compound, the MIC in [1] turned out to be 3.1 µg/mL (≈ 8.87 µM); in [10], 1.5 µg/mL (≈ 4.29 µM); in [13] it was 1.5 µg/mL (≈ 4.29 µM); in [16] it was 3.1 µg/mL (≈ 8.87 µM). The inhibition zone (IZ) in test [2] is 36 mm; in test [5] it was 25 mm; in test [8] it was 32 mm; in [9], 45 mm; in test [11], 34 mm. Besides, the CFU in test [3] was 7 10^3/ml; in test [4], 2 10^8/ml; in test [6] it was 1 10^7/ml; in test [7], 0 mL⁻¹; in [12], 10 mL⁻¹; in [14], 6 10^9/ml. The CFU in test [15] came to 0 mL⁻¹.

On to `CCn1cc(C(=O)O)c(=O)c2cc(F)c(N3CCNCC3)cc21` [NORFLOXACIN], for which the MBC in test [1] turned out to be 1 µg/mL (≈ 3.13 µM); in [10], 0.5 µg/mL (≈ 1.57 µM); in test [13], 0.5 µg/mL (≈ 1.57 µM); in test [16], 1 µg/mL (≈ 3.13 µM). Also, the MIC worked out at 0.5 µg/mL (≈ 1.57 µM) in test [1], 0.125 µg/mL (≈ 0.391 µM) in [10], 0.125 µg/mL (≈ 0.391 µM) in test [13] and 0.5 µg/mL (≈ 1.57 µM) in [16]. Further, the inhibition zone (IZ) stood at 30 mm in [17]; 34 mm in test [19]; 35 mm in [21]; 32 mm in [24]; 24 mm in test [28]; 30 mm in test [30]. In addition, the CFU is 0 mL⁻¹ in [18]; 0 mL⁻¹ in [20]; 2 10^5/ml in test [22]; 0 mL⁻¹ in test [23]; 1 10^8/ml in test [25]; 3 10^8/ml in test [26]. Besides, the CFU in [27] was 0 mL⁻¹; in test [29], 4 10^5/ml.
